# Experimental data reported in the EternaBench riboswitch data.
# Tested on: MS2 coat protein
# Test: apparent Kd, MS2 coat protein; higher = weaker binding; RNA-MaP array; FMN 200 µM where present
# Procedure, shortened: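 Apparent Kd: the median of filtered binding-curve fits from single clusters. Designs were transcribed on Illumina sequencing-chip clusters by stalled E. coli RNA polymerase and titrated with SNAP-549-labelled MS2 coat protein from 0.7 or 1.5 nM, doubling to 3 µM, in 100 mM Tris-HCl pH 7.5, 80 mM KCl, 4 mM MgCl2, BSA, DTT, yeast tRNA and Tween-20. Each series ran without and then with constant ligand, and green signal was normalised to red-channel RNA signal and control-cluster median Fmax.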
# [1] = designed as: OFF switch for flavin mononucleotide, no ligand
# [2] = ligand present: flavin mononucleotide, designed as: OFF switch for flavin mononucleotide
# [3] = designed as: ON switch for flavin mononucleotide, no ligand
# [4] = ligand present: flavin mononucleotide, designed as: ON switch for flavin mononucleotide
Sequence,apparent Kd [1],apparent Kd [2],apparent Kd [3],apparent Kd [4]
AGAUAUGAUGCAGGAUAUCUAUCUUGAAUGAGGAGAGAAGGGCAAGUAGAUAGAUAAGCCUCAUGACAUGAGGAUCACCCAUGU,14.8 nM,15.2 nM,–,–
AGAUCACAUGAGGAUCACCCAUGUGAGGAUAUGAUACUAUGUACUUCGGUACAUAGUAUCAGAAGGCGCGUGAA,29.8 nM,42.2 nM,–,–
AGAUCAUCAGGAUAUACAUGGGUGAAAAAAGUAUAUCCACUACAUGAGGAUCACCCAUGUAGAAGGGAUGAUCA,17.3 nM,15.1 nM,–,–
AGAUGACAAAGUCAUCUCGCUUUGACAUGAGGAUCACCCAUGUAGGAUAUAUUAAUCAAAGAUUAAUAGAAGGACAUGUUUCUG,87.1 nM,172 nM,–,–
AGAUGACAAAGUCAUCUCGCUUUGACAUGAGGAUCACCCAUGUAGGAUAUAUUACUCAAAGAGUAAUAGAAGGACAUGUUUCUG,72.7 nM,163 nM,–,–
AGAUGGCGAGGAUAUACAUGAGGAUCACCCAUGUGAGAGAAUAAAGUGAGGAAGAAAAGUAGAAGGCGCUGUCA,59.4 nM,264 nM,–,–
AGAUGGUAUAUAGGAUAUCAUGUGCAAACAUGAGGAUCACCCAUGUAGGAACGUCAGUUCAAUAAUGAGAAGGAUAUACCAUCU,–,–,33.4 nM,11.9 nM
AGAUGUACAGCGAUAUGAUCGAGAGAUCAUGUCGCUGAAUUUAGAAGGACAUGAGGAUCACCCAUGUAGGAUAUGGGUGUAAUA,–,–,80.8 nM,72.8 nM
AGAUUACGAGGAUAUCGAUUUUAGUACAUGAGGAUCACCCAUGUUAUCCAGGUCUCGUUUCGAGAAGGCGUGAUUC,303 nM,132 nM,–,–
AGAUUCAUGGCCCGUUCGGGCUCACAUGAGGAUCACCCAUGUGAGGAUAUGAUAUACCUGAUUUAUCAGAAGGCGCAUGCGAAA,7.22 nM,10.3 nM,–,–
AGAUUUGUACAUGAGGAUCACCCAUGUUAAUAGGUGUUUGUCAGAAGGCAUUAAUAGAGAUUUAAUGAGGAUAUGAAUUUACAA,–,–,58.2 nM,28.9 nM
AGAUUUGUACAUGAGGAUCACCCAUGUUAAUAGGUGUUUGUCAGAAGGCAUUAAUAGAGAUUUAAUGAGGAUAUGAUGUUACAA,–,–,49.3 nM,35.2 nM
AGCAACAUGAGGAUCACCCAUGUUGGUUCGAAAACGGACUCACAGGAUAUACGGCAUAAUCGCUCGUAGAAGGGUGCGUCCUCA,–,–,14 nM,12.8 nM
AGCAAGUUUACAUGAGGAUCACCCAUGUUUUUUAGGGUUAUCAGAAGGUACAUUUUGAGAUAGAGUAAGGAUAUGAUAUAUGCG,–,–,169 nM,55 nM
AGCAUGUAAGGAUAUGUAACGCGGCUUUCAUUCGCCGUCCCACAGAAGGUACAUGAGGAUCACCCAUGUGCUCC,38.1 nM,87.6 nM,–,–
AGCAUGUGAGGAUAUGCGGACUCCGGUAAAGCUGGAGUCCAGUAGAAGGCACAUGAGGAUCACCCAUGUGAGAU,59.7 nM,212 nM,–,–
AGCAUGUGAGGAUAUGUGAGCCUCAUCCGAAGGACGAGGGAAUAGAAGGCACAUGAGGAUCACCCAUGUGAUGA,27.3 nM,74.3 nM,–,–
AGCCAAGCAGGAUAUGCACGUAAUAACAUGAGGAUCACCCAUGUGACCGAUUUAUAUUCUGCAGAAGGGCUUGGAU,29 nM,118 nM,–,–
AGCCAAGCAGGAUAUGCCCGGGAUAACAUGAGGAUCACCCAUGUGACCGAUUGAUGUCCUGCAGAAGGGCUUGGGA,15.6 nM,79.8 nM,–,–
AGCGACCAAGGAUAUACAUGAGGAUCACCCAUGUCGGCGACCUUCCUGGGAUUUCUUAGUAGAAGGUGGUCAAU,42.7 nM,86.9 nM,–,–
AGCGGAGACAUGAGGAUCACCCAUGUCAGUGCCGGCGAUACCAGAAGGCCCGGCGGGCCUCGCCGGGAGGAUAUGGGUUCAACA,–,–,13.1 nM,8.39 nM

Sequence,apparent Kd [1],apparent Kd [2],apparent Kd [3],apparent Kd [4]
AGCUACACCCAGAAGGACAUGAGGAUCACCCAUGUAGGAUAUGGGACACACAGUGCCAUGUAGAGAAAUUACGCUAGUGUAGCG,–,–,14.3 nM,8.42 nM
AGCUACACCCAGAAGGACAUGAGGAUCACCCAUGUAGGAUAUGGGAGACACAGUCCCAUGUAGAGAAAUUACGCUAGUGUAGCG,–,–,102 nM,46.5 nM
AGCUACGUUUCGUAGCAGCUAGGUGAGGAUAUCCACUCUACAUGAGGAUCACCCAUGUUAACAUGGGAGAAGGCGCCUAGAAAG,–,–,104 nM,11.8 nM
AGCUACGUUUCGUAGCAGCUAGGUGAGGAUAUUCAAUUGUUCACAUGAGGAUCACCCAUGUAUGUGAAGAAGGCGCCUAGAAAG,–,–,7.16 nM,5.34 nM
AGCUACGUUUCGUAGCAGCUAGGUGAGGAUAUUCAAUUUUUCACAUGAGGAUCACCCAUGUAUGUGAAGAAGGCGCCUAGAAAG,–,–,13.3 nM,4.77 nM
AGCUACGUUUCGUAGCAGUGUCAUCGAGAAGGCCUUAUAACAUGAGGAUCACCCAUGUUAACAUGGGAGGAUAUCGAUGAUACA,–,–,10.5 nM,5.34 nM
AGCUACGUUUCGUAGCAGUGUCAUCGAGAAGGCCUUAUUACAUGAGGAUCACCCAUGUGGACAUGGGAGGAUAUCGAUGAUACA,–,–,61.3 nM,8.06 nM
AGCUACGUUUCGUAGCAGUGUCAUCGAGAAGGCUCAUAUACAUGAGGAUCACCCAUGUUAACAUGGGAGGAUAUCGAUGAUACA,–,–,50.2 nM,6.64 nM
AGCUAGAGAGGAUAUACGUAGGAAAAAAAAGUCUGAUCCCUACAUGAGGAUCACCCAUGUAGAAGGCUCUGGCA,91.5 nM,81.8 nM,–,–
AGCUAGUCAGGAUAUACAAACAUGUCAAAAGACGUGAGGGAACAUGAGGAUCACCCAUGUAGAAGGGACUAGCA,53.6 nM,195 nM,–,–
AGCUAGUGAGGAUAUACGAACAUGUCAAAAGACGUGAAAUAACAUGAGGAUCACCCAUGUAGAAGGCACUAGCA,19.2 nM,16.7 nM,–,–
AGCUGGUGACAGCAAGAAACUUCACAUGAGGAUCACCCAUGUAGAAGGCUGUACGGUUACCGUACAGAGGAUAUACAUUGAAGA,5.59 nM,8.63 nM,–,–
AGCUGGUGACAGCAUCCAUCAAAACAUGAGGAUCACCCAUGUAGAAGGCUGUACGGUUACCGUACAGAGGAUAUACAAUGAUGU,15.2 nM,26.2 nM,–,–
AGCUGGUGACAGCAUCCAUCCUGACAUGAGGAUCACCCAUGUAGAAGGCUGUACGGUUACCGUACAGAGGAUAUACAAUGAUGG,10.1 nM,22.3 nM,–,–
AGCUGUGGCAGAGGAUAUACUACCAUAAUCCAUUGCAAAUAGCGAUGGACAUGAGGAUCACCCAUGUAGAAGGCUGUCUCAGCA,68.2 nM,275 nM,–,–
AGCUGUGGCCGAGGAUAUCUAAACCUCGAAAACGAAAUAUAAUCGAACAUGAGGAUCACCCAUGUAGAGAAGGCGGUCUCAGCA,69.6 nM,211 nM,–,–
AGCUGUGGCCGAGGAUAUCUAAAUUCUCAAAACGAAAUAUAAUCGAACAUGAGGAUCACCCAUGUAGAGAAGGCGGUCUCAGCA,39 nM,298 nM,–,–
AGGAAGCAAGGAUAUACGAGGAGAAGGUGGAGAGUUAAAGGACAUGAGGAUCACCCAUGUAGAAGGUGCGAGAA,59.7 nM,76.8 nM,–,–
AGGAAGUAAGGAUAUGCUGCUCGUCACUUGCGUGAUGAGUAGCAGAAGGUACAUGAGGAUCACCCAUGUAAAGA,23.7 nM,20.6 nM,–,–
AGGAAGUGAGGAUAUGCAUCAUAUAGUGGACGCUAUAGAAUGUAGAAGGCACAUGAGGAUCACCCAUGUUUAAA,30.2 nM,29.3 nM,–,–
AGGAGAAAUGUAGGAUAUGGGCAUAUAUAUGGGCAAAGCGCAUAUAUAUGCCCAGAAGGACAUGAGGAUCACCCAUGUUUCCCU,12.5 nM,13.6 nM,–,–
